Assay outcomes as filed in PubChem.
Jurkat NFkB inh: inhibitors of induced NF-kB luciferase reporter, primary screen, TCR NF-kB activation inhibitor project, cell-based, luminescence, uHTS; Jurkat, PMA/ionomycin-induced NF-kB luciferase reporter; inhibition, % at 4 µM; 330,000 tested, 0.53% active; AID 435003, 2010; in the data active = inhibition above about 50%
697 NFkB inh: inhibitors of PMA/ionomycin-induced NF-kB reporter, 697 cells, primary screen, B-cell NF-kB inhibitor project, cell-based, luminescence, uHTS | inhibition, % at 4 µM | 697 B-cell NF-kB luciferase reporter, 16 h | 330,000 tested, 0.33% active | AID 435022, 2010; in the data active = inhibition above about 35%
CHOP UPR activ: activators of apoptotic CHOP UPR arm, primary screen, cell-based, CHO-CHOP luciferase reporter, luminescence, uHTS; activation, % at 10 µM; UPR activation; percent of tunicamycin response over DMSO baseline; 330,000 tested, 0.34% active;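 active = at 10 µM dose, activation of 40% or more, normalized to positive control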
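Test system: CHO-CHOP cells, stable luciferase reporter of PERK-eIF2a-CHOP signalling | Quantity: 500 CHO-CHOP cells per well | Buffer or medium: F12 plus 10% serum | Compound dosing: 10 µM single point, 0.5% DMSO | Schedule: 6 h compound treatment, 37 °C | Signal: Luciferase luminescence | Control set: Tunicamycin high control, DMSO low control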
CHOP inh: inhibitors of CHOP promoter induction, primary screen, cell-based, unfolded protein response, luciferase reporter | CHO-K1 CHOP-promoter luciferase, tunicamycin-induced, 15-18 h | inhibition, % at 10 µM | 220,000 tested, 3.8% active;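 active = compounds that reduced the stress-induced luciferase reporter signal by more than about 70% of percent inhibition, limit read from the data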
UPR XBP1 act: activators of adaptive XBP1 UPR arm, primary screen, cell-based, CHO-XBP1 luciferase reporter, luminescence, uHTS; IRE1-XBP1 UPR activation; percent of tunicamycin response, DMSO as zero; activation, % at 20 µM; 330,000 tested, 0.33% active; AID 463104, 2010;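 active = versus positive control, 20 µM dose yields 30% or more activation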
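Material – CHO cell line with stable XBP1 luciferase reporter · Buffer or medium – F12 plus 10% FBS · Compound – single point, 20 µM final compound, 1% DMSO · Schedule – 16-18 h cell attachment at 37 °C, then 6 h compound exposure · Signal – Steady-Glo luminescence read · Benchmarks – high control tunicamycin 10 µg/mL final, low control DMSO vehicle only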
UPR CHOP confirm: activators of apoptotic CHOP UPR arm, confirmation, cell-based, CHO-CHOP luciferase reporter, single concentration. activation, % at 10 µM. CHO-CHOP cells, CHOP-luciferase reporter luminescence; percent of tunicamycin response, DMSO as zero. 1,000 tested, 64% active. shares compounds with CHOP UPR activ. AID 463112, 2010; in the data active = activation above about 33%
XBP1 UPR conf: IRE1-XBP1 UPR arm activators, confirmation, cell-based, CHO-XBP1 luciferase reporter, luminescence, single concentration; AID 485299, 2010; activation, % at 20 µM; 1,000 tested, 63% active; shares compounds with UPR XBP1 act;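 active = reporter signal at least 30% of the positive control's activation in two or more of four replicate wells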
Of the large screens only hits and unclear results are named; the others gave an inactive call (follow-up assays come after a bar, where shown). Many of the other results were omitted from the sample, so hits are more common in it than they were.

C/C(=N\Nc1ncnc2sc(C)c(C)c12)c1ccccn1	CHOP UPR activ 97, UPR XBP1 act 97 (no result: CHOP inh) | UPR CHOP confirm 88 | XBP1 UPR conf 122
OCCCn1c(C2CCCN2c2nc(-c3ccc(Cl)cc3)cs2)nc2cc(Cl)c(N3CCCCC3)cc21 (configuration not stated)	CHOP UPR activ 88, UPR XBP1 act 122 (no result: CHOP inh) | UPR CHOP confirm inactive | XBP1 UPR conf 198
Cc1cc(C)nc(SCc2ccc(C(=O)N/N=C/c3cccc(O)c3O)cc2)n1	CHOP UPR activ 140, UPR XBP1 act 53 | UPR CHOP confirm 77 | XBP1 UPR conf 52
CCCN(CC(=O)Nc1ccccc1C)C(=O)c1ccc2c(c1)S(=O)(=O)N=C1CCCCCN12	none (no result: CHOP inh)
O=C(CN1CCN(S(=O)(=O)c2ccc(F)cc2)CC1)Nc1ccc(F)cc1F	none (no result: CHOP inh)
c1ccc(N=Nc2ccc3cccccc2-3)cc1	CHOP UPR activ 67, UPR XBP1 act 83 (no result: CHOP inh) | UPR CHOP confirm inactive | XBP1 UPR conf 60
COc1ccc(-c2csc(Nc3ncccc3C)n2)cc1OC	none
CCc1ccc(NC(=O)COc2ccc(/C=C(/C#N)c3nc4ccccc4[nH]3)cc2OC)cc1	CHOP UPR activ 172, CHOP inh 87, UPR XBP1 act 192 | UPR CHOP confirm inactive | XBP1 UPR conf inactive
Cc1ccc(C(=O)Cn2c(C(=O)/C=C/c3ccccc3)nc3ccccc32)cc1	CHOP UPR activ 249, UPR XBP1 act 32 | UPR CHOP confirm 325 | XBP1 UPR conf 46
CCN(CC)C(=O)CNC(=O)Cc1ccc(Cl)cc1	none
O=C(NN1C(=O)/C(=C/c2ccc(O)c(O)c2)SC1=S)c1ccccc1	CHOP UPR activ 43, UPR XBP1 act 59 (no result: CHOP inh) | UPR CHOP confirm inactive | XBP1 UPR conf 57
O=CC1=C(c2ccccc2)Oc2ccccc2O1	CHOP UPR activ 67, UPR XBP1 act 37 (no result: CHOP inh) | UPR CHOP confirm 72 | XBP1 UPR conf 33
CCN(CC)S(=O)(=O)c1ccc(-c2nnc(SCC(=O)N3CCc4ccccc43)o2)cc1	CHOP UPR activ 70, UPR XBP1 act 209 (no result: CHOP inh) | UPR CHOP confirm inactive | XBP1 UPR conf inactive
CCN(CC)c1ccc2c(C)c(Cl)c(=O)oc2c1	none
Cc1cccc(NC(=O)CN(CC2CCCO2)C(=O)c2ccc(S(C)(=O)=O)cc2)c1C (configuration not stated)	none (no result: CHOP inh)
O=C(CN(Cc1ccc(F)cc1)C(=O)c1ccco1)NCc1ccc(F)cc1	none
O=C(NCc1ccccc1Br)c1cccc2c1C(=O)c1ccc(-c3ccc(OC(F)(F)F)cc3)cc1S2(=O)=O	CHOP UPR activ 98, UPR XBP1 act 115 (no result: CHOP inh) | UPR CHOP confirm 88 | XBP1 UPR conf 86
O=C(/C=C1\NC2(CCCC2)Cc2ccccc21)C(=O)N/N=C/c1ccc(O)c(O)c1	CHOP UPR activ 124, UPR XBP1 act 92 | UPR CHOP confirm 68 | XBP1 UPR conf 80
O=C(Nc1nc(-c2ccc(F)c(F)c2)cs1)Nc1ccc(F)cc1F	CHOP UPR activ 47, UPR XBP1 act 74 (no result: CHOP inh) | UPR CHOP confirm 53 | XBP1 UPR conf 123
COc1ccc(/C=C/c2cc(C(F)(F)F)on2)cc1	none
CCOc1ccc(-n2nc3ccc(NC(=O)c4ccc5c(c4)OCCO5)cc3n2)cc1	CHOP UPR activ 73, CHOP inh 76, UPR XBP1 act 155 | UPR CHOP confirm inactive | XBP1 UPR conf 122
COc1ccc(/C=N/NC(=O)C(=O)/C=C2\NC3(CCCC3)Cc3ccccc32)cc1	none
COCC(=O)N1CCC(Oc2ccc(C(=O)NC(C)c3nccs3)cc2)CC1 (configuration not stated)	none (no result: CHOP inh)
